The text below walks through data of ChEMBL document CHEMBL3259637, “Synthesis and antiproliferative effect of novel 4-thiazolidinone-, pyridine- and piperazine-based conjugates on human leukemic cells” (Eur J Med Chem, 2014).

As usually defined, the pIC50 is the IC50 on a negative log10 scale, so that one unit is a factor of ten. A low value points to a large IC50.

SMILES strings stand for the structures. pIC50: −log10 of the molar value. Calls of active or inactive are those of the source. The calls are words filed in the database; no cut-off is given here.

The test system of one assay is Jurkat. The assay is described as follows: Antiproliferative activity against human Jurkat cells after 48 to 72 hrs by trypan blue dye exclusion assay and MTT assay. In kind it is functional, cell-based.
The subject of another assay is K562. Kind of assay: Antiproliferative activity against human K562 cells after 48 to 72 hrs by trypan blue dye exclusion assay and MTT assay. In kind it is functional, cell-based. (In general: Formazan colour is commonly taken as a measure of viable cells.)
Assay [1] can be described thus: Antiproliferative activity against human NALM6 cells after 48 to 72 hrs by trypan blue dye exclusion assay and MTT assay. In kind it is functional, cell-based. The note with it: NALM-6.
Assay [2] can be described thus: Cell cycle arrest in human NALM6 cells assessed as change in cell cycle distribution after 48 hrs by propidium iodide staining based flow cytometry. The note with it: NALM-6. In kind it is functional. The essentials:
(§1)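 Nalm6 cells (about 0.75 × 10⁵ cells/ml) were treated at 5, 10 and 20 µM for 48 h, with a DMSO vehicle control. Cells were PBS-washed, treated with RNase (50 µg/ml), stained with propidium iodide and analysed by flow cytometry (488 nm excitation, 560/670 emission). At least 10,000 cells per sample; subG1, G1, S and G2/M fractions scored. Two independent experiments.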

Assay [3] can be described thus: Cell cycle arrest in human NALM6 cells assessed as change in cell cycle distribution at 5 to 10 uM after 48 hrs by propidium iodide staining based flow cytometry. In kind it is functional. The note with it: NALM-6. The essentials: as §1
(In general: A flow cytometer gives signals particle by particle.)

Assay [4] in a line: Cell cycle arrest in human NALM6 cells assessed as accumulation at subG1 phase at 20 uM after 48 hrs by propidium iodide staining based flow cytometry. In kind it is functional. The note with it: NALM-6. The essentials:
as §1

Assay [5] can be described thus: Cell cycle arrest in human NALM6 cells assessed as accumulation at G2/M phase at 20 uM after 48 hrs by propidium iodide staining based flow cytometry. The note with it: NALM-6. In kind it is functional. The essentials: as §1
A further assay relates to NALM-6. Kind of assay: Induction of cell death in human NALM6 cells assessed as mitochondrial membrane potential depolarization after 48 hrs by JC1 staining based flow cytometry. In kind it is functional. The essentials: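 Nalm6 cells were exposed to 5, 10 and 20 µM for 48 h, then loaded with JC-1 (0.5 µM) at 37°C for 30 min and PBS-washed. Flow cytometry used 488 nm excitation, reading emission at 530/630 and 580/610 nm on 10,000 cells. The ratio of red to green fluorescent cells was reported. 2,4-DNP was the positive control and DMSO the vehicle control.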

For the compound `COC(=O)c1ccc(C2SCC(=O)N2c2ccc(N3CCN(S(=O)(=O)c4cc(Cl)ccc4Cl)CC3)cn2)c(OC)c1` (stereo not given), the pIC50 in the assay with Jurkat was under 4.00; in the assay with K562, under 4.00; in assay [1], 4.56.
With `COC(=O)c1ccc(C2SCC(=O)N2c2ccc(N3CCN(S(=O)(=O)c4ccccc4)CC3)cn2)c(OC)c1` (stereo not given), the pIC50 with Jurkat is 4.28; in the assay on K562, 4.18; in assay [1] it was 4.31.
The like results for `COC(=O)c1ccc(C2SCC(=O)N2c2ccc(N3CCN(Cc4cc(OC)c(OC)c(OC)c4)CC3)cn2)c(OC)c1` (stereo not given) were, in that order, 4.39, under 4.00 and under 4.00.
The like results for `COC(=O)c1ccc(C2SCC(=O)N2c2ccc(N3CCN(S(=O)(=O)c4ccc(OC)cc4)CC3)cn2)c(OC)c1` (stereo not given) were, in that order, 4.34, 4.26 and 4.53.
The like results for `COC(=O)c1ccc(C2SCC(=O)N2c2ccc(N3CCN(Cc4cccc(C)c4)CC3)cn2)c(OC)c1` (stereo not given) were, in that order, under 4.00, under 4.00 and 4.56.
For `COC(=O)c1ccc(C2SCC(=O)N2c2ccc(N3CCN(S(=O)(=O)c4ccc(F)cc4)CC3)cn2)c(OC)c1` (stereo not given), the pIC50 with Jurkat was 4.11; in the assay with K562, under 4.00; in assay [1], under 4.00.
As for `COC(=O)c1ccc(C2SCC(=O)N2c2ccc(N3CCN(Cc4cccc([N+](=O)[O-])c4)CC3)cn2)c(OC)c1` (stereo not given), the pIC50 is 4.43 in the assay with Jurkat, 4.16 in the assay with K562 and under 4.00 in assay [1].
For `COC(=O)c1ccc(C2SCC(=O)N2c2ccc(N3CCN(S(=O)(=O)c4c(C)cc(C)cc4C)CC3)cn2)c(OC)c1` (stereo not given) the same measures were under 4.00, 4.27 and under 4.00.
As to `CC(=O)O[C@H]1C(=O)[C@@]2(C)[C@H]([C@H](OC(=O)c3ccccc3)[C@]3(O)C[C@H](OC(=O)[C@H](O)[C@@H](NC(=O)c4ccccc4)c4ccccc4)C(C)=C1C3(C)C)[C@]1(OC(C)=O)CO[C@@H]1C[C@@H]2O` [PACLITAXEL], the pIC50 in the assay with Jurkat is 8.35; in assay [1] it was 8.39.
For the compound `COC(=O)c1ccc(C2SCC(=O)N2c2ccc(N3CCN(Cc4ccc(Cl)c(Cl)c4)CC3)cn2)c(OC)c1` (stereo not given), the pIC50 was 4.21 in the assay on Jurkat, under 4.00 in the assay on K562 and under 4.00 in assay [1].
On to `COC(=O)c1ccc(C2SCC(=O)N2c2ccc(N3CCNCC3)cn2)c(OC)c1` (stereo not given), for which the pIC50 was 4.71 with Jurkat, 4.82 in the assay on K562 and 5.01 in assay [1]. The Activity entry (in assay [2]; in the assay with NALM-6) was “Dose-dependent effect” throughout. The outcome in assay [3], in assay [4] and in assay [5] was Active.
On to `COC(=O)c1ccc(C2SCC(=O)N2c2ccc(N3CCN(S(=O)(=O)c4ccc([N+](=O)[O-])cc4)CC3)cn2)c(OC)c1` (stereo not given), for which the pIC50 in the assay on Jurkat was 4.27; in the assay with K562 it was 4.19; in assay [1], under 4.00.
